According to BindingDB's records for doi:10.1021/acs.jnatprod.7b00271 (University of Eastern Piedmont, 2017):
pEC50, pIC50: −log10 of the molar value.

What was measured:
[1] = molecular target: Signal transducer and activator of transcription 3 (Homo sapiens, UniProt P40763); test: Inhibition of IFN-gamma stimulated STAT3 (unknown origin) expressed in human HeLa cells after 6 hrs by luciferase reporter gene assay
How it was run: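 HeLa-STAT3-Luc cells stimulated with γIFN (20 IU/mL) with or without compounds for 6 h. PBS-washed cells lysed 15 min at room temperature and luciferase RLU measured. Values expressed as percent inhibition of IFN-γ-induced activity (taken as 100%). Mean of at least five independent experiments.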

[2] = molecular target: T1, Nuclear factor erythroid 2-related factor 2 (Homo sapiens, UniProt Q16236); test: Activation of Nrf2 (unknown origin) expressed in human HaCaT-ARE-luc cells after 6 hrs by luciferase reporter gene assay
T1 sequence (Q16236 whole entry): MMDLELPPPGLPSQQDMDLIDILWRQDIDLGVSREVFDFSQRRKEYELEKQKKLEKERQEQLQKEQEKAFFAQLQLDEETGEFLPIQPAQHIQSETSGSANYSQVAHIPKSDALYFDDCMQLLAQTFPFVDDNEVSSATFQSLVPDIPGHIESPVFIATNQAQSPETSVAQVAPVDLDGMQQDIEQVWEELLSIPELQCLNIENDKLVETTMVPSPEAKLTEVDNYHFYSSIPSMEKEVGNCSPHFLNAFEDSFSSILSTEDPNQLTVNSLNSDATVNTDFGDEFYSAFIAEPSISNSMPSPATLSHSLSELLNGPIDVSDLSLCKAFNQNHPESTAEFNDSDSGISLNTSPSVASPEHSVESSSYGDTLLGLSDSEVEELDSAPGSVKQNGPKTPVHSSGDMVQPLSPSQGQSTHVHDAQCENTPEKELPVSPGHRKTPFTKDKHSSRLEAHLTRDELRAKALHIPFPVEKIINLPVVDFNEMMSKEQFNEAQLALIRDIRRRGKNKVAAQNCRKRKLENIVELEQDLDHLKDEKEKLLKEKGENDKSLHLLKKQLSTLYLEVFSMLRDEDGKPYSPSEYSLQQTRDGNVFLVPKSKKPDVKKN
How it was run: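 HaCaT-ARE-Luc keratinocytes in DMEM with 10% FBS, 37 °C, 5% CO2, exposed to compounds for 6 h. Cells then washed with PBS and lysed (Tris-phosphate pH 7.8, MgCl2, DTT, Triton X-100, glycerol, 15 min RT). Luciferase RLU read on the supernatant and EC50 derived. Mean of at least five independent experiments.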

Chain of Signal transducer and activator of transcription 3 (P40763 whole entry): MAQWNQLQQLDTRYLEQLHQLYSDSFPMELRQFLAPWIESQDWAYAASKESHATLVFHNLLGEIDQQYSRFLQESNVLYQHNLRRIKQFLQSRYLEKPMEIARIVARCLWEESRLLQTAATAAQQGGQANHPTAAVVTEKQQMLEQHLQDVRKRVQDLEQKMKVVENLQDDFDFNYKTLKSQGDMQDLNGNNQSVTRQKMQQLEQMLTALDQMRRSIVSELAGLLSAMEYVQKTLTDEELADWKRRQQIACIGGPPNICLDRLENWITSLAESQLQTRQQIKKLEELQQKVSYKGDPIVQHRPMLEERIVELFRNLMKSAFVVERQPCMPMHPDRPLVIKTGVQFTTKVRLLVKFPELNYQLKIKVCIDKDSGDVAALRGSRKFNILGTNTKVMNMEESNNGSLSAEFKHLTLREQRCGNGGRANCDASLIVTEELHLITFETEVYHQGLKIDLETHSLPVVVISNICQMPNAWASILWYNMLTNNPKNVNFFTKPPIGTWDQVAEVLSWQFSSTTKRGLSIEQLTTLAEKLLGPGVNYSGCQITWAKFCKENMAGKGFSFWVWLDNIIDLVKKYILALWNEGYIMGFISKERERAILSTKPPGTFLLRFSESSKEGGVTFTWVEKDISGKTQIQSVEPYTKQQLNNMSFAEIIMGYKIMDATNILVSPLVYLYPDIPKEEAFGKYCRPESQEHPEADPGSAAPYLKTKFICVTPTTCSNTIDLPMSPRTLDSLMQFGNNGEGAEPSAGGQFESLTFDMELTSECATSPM

Structure (SMILES) | pIC50 [1] | pEC50 [2]
COC(=O)[C@]12CCC(C)(C)C[C@H]1C1=CC[C@@H]3[C@@]4(C)CC(C#N)=C(O)C(C)(C)[C@@H]4CC[C@@]3(C)[C@]1(C)CC2 | < 4.60 | < 4.60
COC(=O)[C@]12CCC(C)(C)C[C@H]1C1=CC[C@@H]3[C@@]4(C)CCC(=O)C(C)(C)[C@@H]4CC[C@@]3(C)[C@]1(C)CC2 | < 4.60 | < 4.60
COC(=O)[C@]12CCC(C)(C)C[C@H]1C1=CC[C@@H]3[C@@]4(C)C=C(c5ccccc5)C(=O)C(C)(C)[C@@H]4CC[C@@]3(C)[C@]1(C)CC2 | < 4.60 | < 4.60
COC(=O)[C@]12CCC(C)(C)C[C@H]1C1=CC[C@@H]3[C@@]4(C)Cc5cnoc5C(C)(C)[C@@H]4CC[C@@]3(C)[C@]1(C)CC2 | < 4.60 | < 4.60
CCOC(=O)/C=C/C1=C[C@]2(C)[C@H]3CC=C4[C@@H]5CC(C)(C)CC[C@]5(C(=O)OC)CC[C@@]4(C)[C@]3(C)CC[C@H]2C(C)(C)C1=O | < 4.60 | < 4.60
COC(=O)[C@]12CCC(C)(C)C[C@H]1C1=CC[C@@H]3[C@@]4(C)CC(C=O)=C(O)C(C)(C)[C@@H]4CC[C@@]3(C)[C@]1(C)CC2 | < 4.60 | < 4.60
COC(=O)[C@]12CCC(C)(C)C[C@H]1C1=CC[C@@H]3[C@@]4(C)C=C(c5ccc(OC)cc5)C(=O)C(C)(C)[C@@H]4CC[C@@]3(C)[C@]1(C)CC2 | < 4.60 | < 4.60
COC(=O)[C@]12CCC(C)(C)C[C@H]1[C@H]1C(=O)C=C3[C@@]4(C)C=C(C#N)C(=O)C(C)(C)[C@@H]4CC[C@@]3(C)[C@]1(C)CC2 [CDDO-Me, 2] |  | 7.22
CC1(C)CC[C@]2(C(=O)O)CC[C@]3(C)C(=CC[C@@H]4[C@@]5(C)CC[C@H](O)C(C)(C)[C@@H]5CC[C@]43C)[C@@H]2C1 [Oleanolic acid (OA)(Compound 1)] | < 4.30 | 

Second part, the compound after the results:

pIC50 [1] | pEC50 [2] | Structure (SMILES)
< 4.60 | < 4.60 | COC(=O)[C@]12CCC(C)(C)C[C@H]1C1=CC[C@@H]3[C@@]4(C)C=C(I)C(=O)C(C)(C)[C@@H]4CC[C@@]3(C)[C@]1(C)CC2
< 4.60 | < 4.60 | COC(=O)[C@]12CCC(C)(C)C[C@H]1C1=CC[C@@H]3[C@@]4(C)C=C(c5ccc(C#N)cc5)C(=O)C(C)(C)[C@@H]4CC[C@@]3(C)[C@]1(C)CC2
< 4.60 | 4.94 | COC(=O)[C@]12CCC(C)(C)C[C@H]1C1=CC[C@@H]3[C@@]4(C)C=C(Br)C(=O)C(C)(C)[C@@H]4CC[C@@]3(C)[C@]1(C)CC2
< 4.60 | < 4.60 | COC(=O)[C@]12CCC(C)(C)C[C@H]1C1=CC[C@@H]3[C@@]4(C)C=C(C#Cc5ccccc5)C(=O)C(C)(C)[C@@H]4CC[C@@]3(C)[C@]1(C)CC2
< 4.60 | < 4.60 | COC(=O)C1=C[C@]2(C)[C@H]3CC=C4[C@@H]5CC(C)(C)CC[C@]5(C(=O)OC)CC[C@@]4(C)[C@]3(C)CC[C@H]2C(C)(C)C1=O
< 4.60 | < 4.60 | COC(=O)[C@]12CCC(C)(C)C[C@H]1C1=CC[C@@H]3[C@@]4(C)C=C(OC(C)=O)C(=O)C(C)(C)[C@@H]4CC[C@@]3(C)[C@]1(C)CC2
< 4.60 | < 4.60 | COC(=O)[C@]12CCC(C)(C)C[C@H]1C1=CC[C@@H]3[C@@]4(C)C=CC(=O)C(C)(C)[C@@H]4CC[C@@]3(C)[C@]1(C)CC2
4.59 | 5.61 | COC(=O)[C@]12CCC(C)(C)C[C@H]1C1=CC[C@@H]3[C@@]4(C)C=C(C(=O)O)C(=O)C(C)(C)[C@@H]4CC[C@@]3(C)[C@]1(C)CC2
 | 5.96 | COC(=O)[C@]12CCC(C)(C)C[C@H]1C1=CC[C@@H]3[C@@]4(C)C=C(C#N)C(=O)C(C)(C)[C@@H]4CC[C@@]3(C)[C@]1(C)CC2
